Experimental data reported in ChEMBL document CHEMBL4014282 (Eur J Med Chem, 2017).
In brackets after ≈: the same amount, converted by molar mass.

Key:
[1] = Stability in rat plasma assessed as compound remaining at 1 uM after 120 mins by LC-MS/MS method; type: ADME, cell-free; conditions: read-out: Stability
Method in brief: (§1)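 Rat or mouse plasma, pH adjusted to 7.4 if needed, spiked with compound at 1 µM (2.5% final DMSO) at 37 °C. Stopped at 0, 15, 30, 60 and 120 min with methanol containing internal standard. Parent measured by LC-MS/MS peak-area ratio and expressed as percent remaining relative to 0 min.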

[2] = Stability in mouse plasma assessed as compound remaining at 1 uM after 120 mins by LC-MS/MS method; type: ADME, cell-free; conditions: read-out: Stability; method in brief: as §1
[3] = Stability of the compound in PEG8000/10% PEG400 formulation using solid sample at 5 mg/ml at 5 degC after 30 days by UV-HPLC method; type: physicochemical; conditions: 720 h
Method in brief: (§2)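 Solid tablets cast from hot melt: API dissolved in melted PEG8000 at 90–100 °C with stirring, or first dissolved in PEG400 and then mixed into melted PEG8000, giving a formulation containing 10% PEG400. Stored at 5 or 25 °C, degradation assessed by HPLC over 30 days, with one reading at 33 days.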

[4] = Stability of the compound in polysorbate80/poloxamer188 formulation using liquid sample at 1 mg/ml at 25 degC after 30 days by UV-HPLC method; type: physicochemical; conditions: 720 h
Method in brief: (§3)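 Intravenous-type dosage solution: API at 1 mg/mL in water for injection containing polysorbate 80 and poloxamer 188 (5 mg/mL each). API dissolved in the surfactants at 70–80 °C, hot water added slowly, then cooled to ambient. Stored at 5 or 25 °C; stability followed by HPLC over 30 days.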

[5] = Stability of the compound in PEG8000/10% PEG400 formulation using solid sample assessed as compound degradation at 5 mg/ml at 25 degC after 33 days by UV-HPLC method; type: physicochemical; conditions: read-out: Drug degradation; method in brief: as §2
[6] = Stability of the compound in PEG400 using liquid sample at 10 mg/ml at 5 degC after 30 days by UV-HPLC method; type: physicochemical; conditions: 720 h
Method in brief: (§4)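 API dissolved in PEG400 at 70–80 °C with vortexing to a clear solution at 10 mg/mL. Stored at 5 or 25 °C and checked for degradation by HPLC over 30 days.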

[7] = Stability of the compound in PEG400 using liquid sample at 10 mg/ml at 25 degC after 30 days by UV-HPLC method; type: physicochemical; conditions: 720 h; method in brief: as §4
[8] = Fraction unbound in rat plasma at 5 uM by LC-MS/MS method; type: ADME, cell-free
Method in brief: (§5)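 Equilibrium dialysis across a semi-permeable membrane, buffer (pH 7.4) on one side and 100% species-specific plasma on the other. Test compound at 5 μM with 0.5% final DMSO, 37 °C. Both sides sampled at equilibrium and quantified by LC-MS/MS against matrix-matched standard curves. %fu from duplicate incubations, with a control compound in each run.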

U2OS [9] = test: Antiproliferative activity against human U2OS cells after 72 hrs by CellTiter-Glo luminescent assay; type: functional, cell-based
Method in brief: (§6)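 Cells seeded at 2 x 10⁴/well, rested 24 h, then exposed to increasing concentrations or DMSO vehicle for 72 h. MDA-MB-231 grown in RPMI 1640 with 10% FCS; U2OS grown in DMEM + GlutaMAX with 10% FCS; both at 37°C, 5% CO₂. Viable cells read by ATP luminescence, triplicate wells. IC₅₀ from fitted dose-response curves, mean ± SD of at least 3 independent experiments.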

MDA-MB-231 = test: Antiproliferative activity against human MDA-MB-231 cells after 72 hrs by CellTiter-Glo luminescent assay; type: functional, cell-based; conditions: MDA-MB-231, 72 h; method in brief: as §6
[10] = Intrinsic clearance in Sprague-Dawley rat liver microsomes assessed per mg protein at 3 uM preincubated for 45 mins followed by NADPH addition by LC-MS/MS method
[11] = Stability in simulated gastric fluid at pH 1.2 assessed as compound remaining at 1 uM after 120 mins by LC-MS/MS method
Method in brief: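 Simulated gastric fluid (HCl, NaCl, pepsin; pH 1.2), compound at 1 μM with 2.5% final DMSO, 37 °C. Quenched at 0, 15, 30, 60 and 120 min with methanol containing internal standard. Parent quantified by LC-MS/MS peak-area ratio and expressed as percent remaining versus 0 min.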

[12] = Thermodynamic solubility of the compound in phosphate buffered saline at pH 7.4 at 1 mg sonicated for 10 mins measured after 12 hrs by HPLC method; type: physicochemical; conditions: read-out: Therm_solubility
Method in brief: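 Centrifuged until clear, and supernatant analysed by HPLC at 254 nm. Concentration derived from a linear (Y = aX) calibration of MeCN dilutions at 10–100 µg/mL. Measured at 22 °C.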

[13] = Fraction unbound in mouse plasma at 5 uM by LC-MS/MS method; type: ADME, cell-free; method in brief: as §5
[14] = Aqueous solubility of the compound; type: physicochemical; conditions: buffer
[15] = Stability of the compound in PEG8000 formulation using solid sample at 5 mg/ml at 5 degC after 30 days by UV-HPLC method; type: physicochemical; conditions: 720 h; method in brief: as §2
[16] = Stability of the compound in PEG400 using liquid sample at 5 mg/ml at 25 degC after 30 days by UV-HPLC method; type: physicochemical; conditions: 720 h
[17] = Stability of the compound in polysorbate80/poloxamer188 formulation using liquid sample at 1 mg/ml at 5 degC after 30 days by UV-HPLC method; type: physicochemical; conditions: 720 h; method in brief: as §3
[18] = Stability of the compound in PEG8000 formulation using solid sample at 5 mg/ml at 25 degC after 33 days by UV-HPLC method; type: physicochemical; conditions: 792 h; method in brief: as §2
[19] = Stability of the compound in PEG400 using liquid sample at 5 mg/ml at 5 degC after 30 days by UV-HPLC method; type: physicochemical; conditions: 720 h
U2OS [20] = test: Cell cycle arrest in human U2OS cells assessed as accumulation at G2/M phase after 24 hrs by propidium iodide staining based flow cytometric method; type: functional
Method in brief: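 Exponentially growing U2OS cells treated 24 h with compound or DMSO vehicle. Cells collected, PBS-washed and fixed in ice-cold 70% methanol. About 1 million cells stained 30 min at 37 °C with propidium iodide (1%) plus RNase A (2.5%) in PBS, then analysed by flow cytometry. Phase percentages given as mean ± SD of two independent experiments.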

[21] = Intrinsic clearance in CD1 mouse liver microsomes assessed per mg protein at 3 uM preincubated for 45 mins followed by NADPH addition by LC-MS/MS method

Structure (SMILES)	remaining at 2 h, 1 µM [1]	remaining at 2 h, 1 µM [2]	fraction unbound at 5 µM [8]	IC50 (U2OS [9])	IC50 (MDA-MB-231)	CLH [10]	Stability [11]	fraction unbound at 5 µM [13]	other results
COc1cc(OC)c2c(c1Cl)O[C@]1(C2=O)C(OCc2ccccc2)=CC(=O)C[C@H]1C	101%	91%	0.027	1300 nM	1700 nM	45 mL/min	62%	0.112	Stability [3]: Stable; Stability [4]: Unstable; degraded at 792 h, 5 mg/ml [5]: 4%; Stability [6]: Stable; Stability [7]: Stable; solubility thermodynamic at 12 h [12]: 0.3 µg/mL (≈ 0.7 µM)
COc1cc(OC)c2c(c1Cl)O[C@]1(C2=O)C(OCc2ccc(C)cc2)=CC(=O)C[C@H]1C	89%	102%	0.018	1300 nM	1700 nM	60.2 mL/min	68%	0.018	–
COc1cc(OC)c2c(c1Cl)O[C@]1(C2=O)C(NCc2ccc(C)cc2)=CC(=O)C[C@H]1C	111%	107%	0.055	6900 nM	8200 nM	–	54%	0.11	–
COc1cc(OC)c2c(c1Cl)O[C@]1(C2=O)C(O[C@@H](C)c2ccccc2)=CC(=O)C[C@H]1C	–	–	–	1600 nM	7100 nM	–	–	–	solubility [14]: Insoluble
COc1cc(OC)c2c(c1Cl)O[C@]1(C2=O)C(OCc2ccccc2)=C/C(=N/O)C[C@H]1C	102%	87%	0.014	1200 nM	1400 nM	59.1 mL/min	81%	0.043	Stability [4]: Stable; Stability [15]: Stable; Stability [16]: Stable; solubility thermodynamic at 12 h [12]: 3 µg/mL (≈ 6.76 µM); Stability [17]: Stable; Stability [18]: Stable; Stability [19]: Stable
COC1=CC(=O)C[C@@H](C)[C@]12Oc1c(Cl)c(OC)cc(OC)c1C2=O [GRISEOFULVIN]	107%	107%	0.216	–	–	–	73%	0.427	Activity (U2OS [20]): Dose-dependent effect
COc1cc(OC)c2c(c1Cl)O[C@]1(C2=O)C(OCc2ccc(F)cc2)=CC(=O)C[C@H]1C	–	–	–	–	–	30.7 mL/min	–	–	CLH [21]: 17.4 mL/min
COc1cc(OC)c2c(c1Cl)O[C@]1(C2=O)C(N(C)Cc2ccccc2)=CC(=O)C[C@H]1C	106%	104%	0.06	1900 nM	3500 nM	–	15%	0.087	–
COc1cc(OC)c2c(c1Cl)O[C@]1(C2=O)C(NCc2ccccc2)=CC(=O)C[C@H]1C	116%	117%	0.111	2100 nM	3200 nM	28 mL/min	52%	0.141	Stability [4]: Unstable; Stability [15]: Stable; Activity (U2OS [20]): Dose-dependent effect; Stability [16]: Stable; solubility thermodynamic at 12 h [12]: 62 µg/mL (≈ 145 µM); Stability [17]: Stable; Stability [18]: Stable; Stability [19]: Stable
COc1cc(OC)c2c(c1Cl)O[C@]1(C2=O)C(NCc2ccc(F)cc2)=CC(=O)C[C@H]1C	92%	108%	0.094	2600 nM	5200 nM	–	54%	0.132	–
COc1cc(OC)c2c(c1Cl)O[C@]1(C2=O)C(O[C@H](C)c2ccccc2)=CC(=O)C[C@H]1C	–	–	–	13700 nM	17100 nM	–	–	–	solubility [14]: Insoluble
